Assay results taken from ChEMBL document CHEMBL3259663, “3-Amido-3-aryl-piperidines: A Novel Class of Potent, Selective, and Orally Active GlyT1 Inhibitors” (ACS Med Chem Lett, 2014).
Converted amounts (≈) assume the structure as drawn. The source made the active and inactive calls. The calls are words filed in the database; no cut-off is given here.

What was measured:
[1] = Oral bioavailability in mouse at 7.7 mg/kg; format: ADME, organism-based; details: in vivo
Procedure, shortened: (§1)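 Mouse PK after a 7.7 mg/kg oral dose. Brain/plasma ratio taken at 1.5 h. Values are the average of two independent experiments.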

[2] = biological target: T1, Sodium- and chloride-dependent glycine transporter 1 (Mus musculus, UniProt P28571); experiment: Inhibition of mouse GlyT1
T1 sequence (P28571 whole entry): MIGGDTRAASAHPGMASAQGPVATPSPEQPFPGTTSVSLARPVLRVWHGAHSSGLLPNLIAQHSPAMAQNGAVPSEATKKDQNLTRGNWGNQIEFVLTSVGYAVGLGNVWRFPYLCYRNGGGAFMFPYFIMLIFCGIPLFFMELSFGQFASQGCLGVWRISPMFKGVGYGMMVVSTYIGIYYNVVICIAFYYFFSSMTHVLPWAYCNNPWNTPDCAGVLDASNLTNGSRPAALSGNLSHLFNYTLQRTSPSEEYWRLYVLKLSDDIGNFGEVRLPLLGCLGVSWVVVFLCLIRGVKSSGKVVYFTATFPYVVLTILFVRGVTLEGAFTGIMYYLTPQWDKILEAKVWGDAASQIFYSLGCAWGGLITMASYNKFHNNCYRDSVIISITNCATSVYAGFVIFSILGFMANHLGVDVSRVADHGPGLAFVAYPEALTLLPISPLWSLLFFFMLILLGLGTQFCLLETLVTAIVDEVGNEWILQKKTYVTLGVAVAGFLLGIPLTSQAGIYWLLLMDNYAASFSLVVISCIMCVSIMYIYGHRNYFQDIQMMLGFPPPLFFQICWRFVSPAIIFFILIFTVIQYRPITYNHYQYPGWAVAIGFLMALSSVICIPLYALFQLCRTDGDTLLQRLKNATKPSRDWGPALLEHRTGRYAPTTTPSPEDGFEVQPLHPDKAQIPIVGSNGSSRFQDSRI

hERG (KCNH2) = hERG (KCNH2) (Homo sapiens, UniProt Q12809); experiment: Inhibition of human ERG channel by Patch clamp assay
Sequence of hERG (KCNH2) (Q12809 whole entry): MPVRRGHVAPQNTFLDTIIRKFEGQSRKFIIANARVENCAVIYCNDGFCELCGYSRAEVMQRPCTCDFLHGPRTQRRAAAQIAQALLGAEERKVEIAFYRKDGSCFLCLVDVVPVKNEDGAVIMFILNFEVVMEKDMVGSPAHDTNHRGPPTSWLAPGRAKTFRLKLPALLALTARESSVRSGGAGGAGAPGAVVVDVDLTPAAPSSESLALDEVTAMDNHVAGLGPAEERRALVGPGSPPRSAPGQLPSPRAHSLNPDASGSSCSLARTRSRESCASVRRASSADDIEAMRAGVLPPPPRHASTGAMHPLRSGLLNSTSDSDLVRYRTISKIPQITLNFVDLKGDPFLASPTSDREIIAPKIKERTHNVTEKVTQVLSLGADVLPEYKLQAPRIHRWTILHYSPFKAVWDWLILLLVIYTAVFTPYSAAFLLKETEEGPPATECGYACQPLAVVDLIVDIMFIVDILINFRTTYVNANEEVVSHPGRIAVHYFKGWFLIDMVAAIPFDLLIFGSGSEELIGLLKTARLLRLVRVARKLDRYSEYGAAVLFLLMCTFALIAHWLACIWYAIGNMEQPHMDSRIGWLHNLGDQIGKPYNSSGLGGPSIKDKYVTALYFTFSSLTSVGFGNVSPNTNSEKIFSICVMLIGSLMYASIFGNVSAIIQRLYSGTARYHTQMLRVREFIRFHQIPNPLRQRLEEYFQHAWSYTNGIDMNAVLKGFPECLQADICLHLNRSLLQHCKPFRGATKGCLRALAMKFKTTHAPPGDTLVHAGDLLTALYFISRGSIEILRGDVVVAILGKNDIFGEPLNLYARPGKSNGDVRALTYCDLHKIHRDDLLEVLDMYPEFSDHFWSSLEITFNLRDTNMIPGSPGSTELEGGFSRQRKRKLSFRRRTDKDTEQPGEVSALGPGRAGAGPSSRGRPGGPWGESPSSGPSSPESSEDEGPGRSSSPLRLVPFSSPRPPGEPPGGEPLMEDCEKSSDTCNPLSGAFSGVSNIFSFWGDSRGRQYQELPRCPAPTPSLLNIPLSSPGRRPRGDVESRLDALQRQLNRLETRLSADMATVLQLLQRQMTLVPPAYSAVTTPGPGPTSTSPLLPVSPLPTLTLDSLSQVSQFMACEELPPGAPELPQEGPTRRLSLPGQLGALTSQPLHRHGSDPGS

Striatum [3] = experiment: Induction of extracellular glycine level in rat striatum at 10 mg/kg, po after 3 hrs relative to basal level; format: functional
Procedure, shortened: (§2)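 Rat striatal microdialysis after a 10 mg/kg oral dose. Extracellular glycine measured as fold over basal levels, with sampling stopped at 3 h. Plasma and brain exposures determined at 3 h post-dose. n = 6.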

[4] = Intrinsic clearance in human liver microsomes; format: ADME; details: read-out: CLH
Cytochrome P450 2C9 = Cytochrome P450 2C9 (Homo sapiens, UniProt P11712); experiment: Inhibition of CYP2C9 (unknown origin); format: ADME
Sequence of Cytochrome P450 2C9 (P11712 whole entry): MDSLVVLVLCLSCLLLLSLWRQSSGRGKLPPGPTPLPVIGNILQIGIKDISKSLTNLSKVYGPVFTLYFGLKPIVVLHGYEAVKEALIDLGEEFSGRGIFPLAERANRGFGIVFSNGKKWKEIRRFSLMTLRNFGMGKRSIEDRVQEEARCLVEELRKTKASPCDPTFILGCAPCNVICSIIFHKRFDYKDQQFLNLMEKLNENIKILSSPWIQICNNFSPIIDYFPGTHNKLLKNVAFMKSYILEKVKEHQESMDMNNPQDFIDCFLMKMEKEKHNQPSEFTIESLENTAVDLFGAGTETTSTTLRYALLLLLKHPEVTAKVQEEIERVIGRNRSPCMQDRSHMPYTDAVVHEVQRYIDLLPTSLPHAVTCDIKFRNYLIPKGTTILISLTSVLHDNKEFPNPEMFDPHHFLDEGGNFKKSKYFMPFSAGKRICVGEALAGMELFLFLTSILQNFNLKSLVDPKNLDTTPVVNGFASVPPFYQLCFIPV

Salmonella typhimurium = experiment: Genotoxicity in Salmonella typhimurium by Ames test; format: toxicity, organism-based; details: salmonella enterica subsp. enterica serovar typhimurium
[5] = Solubility of the compound at pH 6.5 by lyophilization solubility assay; format: physicochemical; details: buffer
Procedure, shortened: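 Lyophilization solubility assay. DMSO solution of compound is lyophilized, dissolved in 0.05 M phosphate buffer pH 6.5, stirred 1 h, then shaken 2 h.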

[6] = Half life in mouse at 7.7 mg/kg, po; format: ADME, organism-based; design: dose 7.7 mg/kg, route oral; details: in vivo; procedure, shortened: as §1
Striatum [7] = experiment: Effect on plasma glycine level in rat striatum at 10 mg/kg, po; format: functional; procedure, shortened: as §2
Mus musculus [8] = experiment: Inhibition of L687414-induced hyperlocomotion in po dosed mouse assessed horizontal activity at 8 ng/ml plasma concentration; format: functional, organism-based
[9] = biological target: T2, Sodium- and chloride-dependent glycine transporter 1 (Homo sapiens, UniProt P48067); experiment: Inhibition of human GlyT1 expressed in cells assessed as [3H]glycine uptake; format: cell-based
T2 sequence (P48067 whole entry): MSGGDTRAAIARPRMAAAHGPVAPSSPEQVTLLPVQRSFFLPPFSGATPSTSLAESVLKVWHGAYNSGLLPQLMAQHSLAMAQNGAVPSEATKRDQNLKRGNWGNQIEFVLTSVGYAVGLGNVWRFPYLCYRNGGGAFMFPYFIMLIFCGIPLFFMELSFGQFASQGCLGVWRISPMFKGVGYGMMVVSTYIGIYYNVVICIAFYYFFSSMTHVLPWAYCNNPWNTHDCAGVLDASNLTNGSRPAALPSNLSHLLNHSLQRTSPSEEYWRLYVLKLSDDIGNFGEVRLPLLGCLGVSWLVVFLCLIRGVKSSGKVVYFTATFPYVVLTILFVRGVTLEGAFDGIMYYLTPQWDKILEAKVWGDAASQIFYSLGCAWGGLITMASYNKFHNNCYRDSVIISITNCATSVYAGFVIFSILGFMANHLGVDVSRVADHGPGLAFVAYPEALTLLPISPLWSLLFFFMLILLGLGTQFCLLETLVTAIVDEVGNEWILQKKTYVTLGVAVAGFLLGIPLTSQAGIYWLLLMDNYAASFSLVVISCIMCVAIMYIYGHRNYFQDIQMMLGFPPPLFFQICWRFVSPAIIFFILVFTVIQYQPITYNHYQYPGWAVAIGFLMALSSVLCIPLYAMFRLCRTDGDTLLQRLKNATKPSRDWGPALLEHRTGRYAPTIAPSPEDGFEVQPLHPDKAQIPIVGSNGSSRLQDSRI
Procedure, shortened: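 [³H]-glycine uptake inhibition in cells transfected with human GlyT1. EC₅₀ values are the average of at least two independent experiments.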

Mus musculus [10] = experiment: Inhibition of L687414-induced hyperlocomotion in po dosed mouse assessed horizontal activity; format: functional
Procedure, shortened: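 Oral dosing in mice against L-687,414-induced hyperlocomotion. Horizontal activity counts recorded over 60 min, mean per group, n = 8 per group. ID₅₀ is the dose producing 50% inhibition of the hyperlocomotion.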

[11] = Intrinsic clearance in mouse liver microsomes; format: ADME; details: read-out: CLH
[12] = Permeability of the compound by PAMPA; format: physicochemical; details: read-out: permeability
MDR1 (P-gp) = experiment: Efflux ratio of permeability in pig LLC-PK1 cells expressing human MDR1; format: ADME, cell-based, Sus scrofa
Procedure, shortened: (§3)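 Efflux ratio measured in LLC-PK1 cells stably expressing human MDR1 or mouse MDR1A.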

Cytochrome P450 2C19 = Cytochrome P450 2C19 (Homo sapiens, UniProt P33261); experiment: Inhibition of CYP2C19 (unknown origin); format: ADME
Sequence of Cytochrome P450 2C19 (P33261 whole entry): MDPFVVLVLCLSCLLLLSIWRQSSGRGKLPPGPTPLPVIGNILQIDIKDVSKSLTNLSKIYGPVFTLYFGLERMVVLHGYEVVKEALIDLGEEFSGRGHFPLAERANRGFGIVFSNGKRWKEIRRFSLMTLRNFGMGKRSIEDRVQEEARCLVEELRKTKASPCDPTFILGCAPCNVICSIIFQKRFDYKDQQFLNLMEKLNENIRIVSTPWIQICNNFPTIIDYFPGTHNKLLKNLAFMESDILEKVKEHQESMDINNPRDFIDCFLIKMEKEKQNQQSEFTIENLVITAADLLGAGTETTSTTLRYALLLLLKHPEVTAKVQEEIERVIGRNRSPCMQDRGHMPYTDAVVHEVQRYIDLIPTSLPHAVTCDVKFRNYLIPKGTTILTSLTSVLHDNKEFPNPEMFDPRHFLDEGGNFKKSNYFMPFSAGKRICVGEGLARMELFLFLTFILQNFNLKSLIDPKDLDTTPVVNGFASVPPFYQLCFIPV

Cytochrome P450 3A4 = Cytochrome P450 3A4 (Homo sapiens, UniProt P08684); experiment: Inhibition of CYP3A4 (unknown origin); format: ADME
Sequence of Cytochrome P450 3A4 (P08684 whole entry): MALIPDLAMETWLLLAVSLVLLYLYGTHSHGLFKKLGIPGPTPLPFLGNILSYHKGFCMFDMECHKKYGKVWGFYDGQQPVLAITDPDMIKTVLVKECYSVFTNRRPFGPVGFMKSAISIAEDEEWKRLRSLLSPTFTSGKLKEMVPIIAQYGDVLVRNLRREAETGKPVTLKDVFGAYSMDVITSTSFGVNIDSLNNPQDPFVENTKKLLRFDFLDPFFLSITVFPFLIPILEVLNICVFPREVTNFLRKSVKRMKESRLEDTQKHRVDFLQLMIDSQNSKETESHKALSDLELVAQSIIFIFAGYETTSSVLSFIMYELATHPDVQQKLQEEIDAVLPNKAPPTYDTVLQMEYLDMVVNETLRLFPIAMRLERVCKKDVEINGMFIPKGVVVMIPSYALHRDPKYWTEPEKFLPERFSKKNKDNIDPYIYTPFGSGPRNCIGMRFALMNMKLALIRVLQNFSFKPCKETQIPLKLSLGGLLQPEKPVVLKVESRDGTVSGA

MDR1A (P-gp) = experiment: Efflux ratio of permeability in pig LLC-PK1 cells expressing mouse MDR1A; format: ADME, cell-based, Sus scrofa; procedure, shortened: as §3
[13] = Ratio of drug level in rat brain after 3 hrs to EC50 for human GlyT1 by [3H]glycine uptake assay

SMILES: COc1cc(C(F)(F)F)cc(SC)c1C(=O)N[C@@]1(c2ccccc2)CCCN(C)C1
- bioavailability [1]: 100%
- EC50 [2]: 0.005 µM
- IC20 (hERG (KCNH2)): 5.4 µM
- fold change (FC) (Striatum [3]): 1.5
- microsomal CLint [4]: 19 µL/min/mg
- IC50 (Cytochrome P450 2C9): > 50 µM
- Activity (Salmonella typhimurium): Non-toxic
- solubility [5]: 147 µg/mL (≈ 335 µM)
- half-life [6]: 4.2 h
- Activity (Striatum [7]): 713 ng/mL
- inhibition (Mus musculus [8]): Active
- EC50 [9]: 0.01 µM
- inhibition (Mus musculus [10]): Dose-dependent effect
- ED50 (Mus musculus [10]; read-out: ID50 (the source's name)): 1.5 mg/kg
- microsomal CLint [11]: 54 µL/min/mg
- Papp [12]: 7.4 ×10⁻⁶ cm/s
- efflux ratio (MDR1 (P-gp)): 0.9
- IC50 (Cytochrome P450 2C19): 46 µM
- IC50 (Cytochrome P450 3A4): > 50 µM
- efflux ratio (MDR1A (P-gp)): 1.5
- Ratio [13]: 13
